Blank lines part the entries; values can stand above or below the compound they belong to.
How the values were obtained:
Rattus norvegicus [1] = assay: In vivo triglyceride lowering activity when dosed at 0.03 % of the diet; type: functional
Outline: (§1)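 Normal rats were dosed in the diet. Serum sterol and triglyceride levels were measured and expressed as the mean percent of control values. Significance versus control was reported at p < 0.05, 0.01 and 0.001.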

Rattus norvegicus [2] = assay: In vivo sterol lowering activity when dosed as 0.03 % of the diet; type: functional; outline: as §1
Rattus norvegicus [3] = assay: In vivo triglyceride lowering activity dosed at 0.10 % of the diet.; type: functional; outline: as §1
Rattus norvegicus [4] = assay: In vivo sterol lowering activity at dose of 0.10 % of the diet; type: functional; outline: as §1
Rattus norvegicus [5] = assay: In vivo triglyceride lowering activity when dosed as 0.01 % of the diet; type: functional; outline: as §1
[6] = target: T1, Sterol O-acyltransferase 1 (Rattus norvegicus) (UniProt O70536); assay: In vitro inhibition of acyl coenzyme A:cholesterol acyltransferase; design: concentration or dose not given beside the values; details: concentration not given here
T1 sequence (whole entry): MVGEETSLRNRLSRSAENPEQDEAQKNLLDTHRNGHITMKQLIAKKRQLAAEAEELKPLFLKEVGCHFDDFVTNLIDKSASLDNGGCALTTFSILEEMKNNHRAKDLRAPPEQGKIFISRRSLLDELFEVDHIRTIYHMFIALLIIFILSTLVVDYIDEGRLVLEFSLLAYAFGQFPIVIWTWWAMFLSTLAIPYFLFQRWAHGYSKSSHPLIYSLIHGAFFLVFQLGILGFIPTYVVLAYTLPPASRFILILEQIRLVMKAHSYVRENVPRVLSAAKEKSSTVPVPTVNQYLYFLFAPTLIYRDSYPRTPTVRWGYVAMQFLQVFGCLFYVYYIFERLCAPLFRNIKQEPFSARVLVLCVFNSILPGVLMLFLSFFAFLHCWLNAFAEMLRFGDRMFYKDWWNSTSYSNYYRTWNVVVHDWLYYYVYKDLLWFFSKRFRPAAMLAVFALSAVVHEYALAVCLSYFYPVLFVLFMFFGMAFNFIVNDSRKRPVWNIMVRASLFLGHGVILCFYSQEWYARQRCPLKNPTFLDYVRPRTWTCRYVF
Outline: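 Enzyme fatty acyl-CoA:cholesterol acyltransferase (ACAT), assayed in vitro at a single drug concentration of 5.2 μg/mL. The value is the mean percent inhibition of enzyme activity.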

Rattus norvegicus [7] = assay: In vivo sterol lowering activity when dosed as 0.01 % of the diet; type: functional; outline: as §1

- inhibition [6]: 0%
SMILES: CCCCCCCCCCCCCCCCNc1ccc(C(SCC)SCC)cc1
- serum triglyceride level, percent of control (Rattus norvegicus [1]): 106%
- serum sterol level, percent of control (Rattus norvegicus [2]): 101%
- serum triglyceride, percent of control (Rattus norvegicus [3]): 77%
- serum sterol level, percent of control (Rattus norvegicus [4]): 88%
- serum triglyceride level, percent of control (Rattus norvegicus [5]): 86%
- serum sterol level, % of control (Rattus norvegicus [7]): 96%

- inhibition [6]: 49%
SMILES: CCCCCCCCCCCCCCCCNc1ccc(C(=O)NCCC(=O)O)cc1
- serum triglyceride level, percent of control (Rattus norvegicus [1]): 78%
- serum sterol level, percent of control (Rattus norvegicus [2]): 93%
- serum triglyceride, percent of control (Rattus norvegicus [3]): <55%
- serum sterol level, percent of control (Rattus norvegicus [4]): <86%
- serum triglyceride level, percent of control (Rattus norvegicus [5]): 99%
- serum sterol level, % of control (Rattus norvegicus [7]): <90%

- inhibition [6]: 7%
SMILES: CCCCCCCCCCCCCCCCNc1ccc(CCC(=O)OCC)cc1
- serum triglyceride level, percent of control (Rattus norvegicus [1]): 88%
- serum sterol level, percent of control (Rattus norvegicus [2]): 89%
- serum triglyceride, percent of control (Rattus norvegicus [3]): <45%
- serum sterol level, percent of control (Rattus norvegicus [4]): 84%
- serum triglyceride level, percent of control (Rattus norvegicus [5]): 96%
- serum sterol level, % of control (Rattus norvegicus [7]): 89%

- inhibition [6]: 17%
SMILES: CCCCCCCCCCCCCCCCNc1ccc(C(=O)OCCO)cc1
- serum triglyceride level, percent of control (Rattus norvegicus [1]): <65%
- serum sterol level, percent of control (Rattus norvegicus [2]): 92%
- serum triglyceride, percent of control (Rattus norvegicus [3]): <52%
- serum sterol level, percent of control (Rattus norvegicus [4]): <83%
- serum triglyceride level, percent of control (Rattus norvegicus [5]): <75%
- serum sterol level, % of control (Rattus norvegicus [7]): 106%

- inhibition [6]: 0%
SMILES: CCCCCCCCCCCCCCCCNc1ccc(C(=O)OCC(O)COC(=O)c2cccnc2)cc1 (centres undefined)
- serum triglyceride level, percent of control (Rattus norvegicus [1]): 83%
- serum sterol level, percent of control (Rattus norvegicus [2]): 108%
- serum triglyceride, percent of control (Rattus norvegicus [3]): <63%
- serum sterol level, percent of control (Rattus norvegicus [4]): 84%
- serum triglyceride level, percent of control (Rattus norvegicus [5]): 93%
- serum sterol level, % of control (Rattus norvegicus [7]): 103%

- inhibition [6]: 50%
SMILES: CCCCCCCCCCCCCCCCNc1ccc(CCC(=O)O)cc1
- serum triglyceride level, percent of control (Rattus norvegicus [1]): <50%
- serum sterol level, percent of control (Rattus norvegicus [2]): <80%
- serum triglyceride, percent of control (Rattus norvegicus [3]): <37%
- serum sterol level, percent of control (Rattus norvegicus [4]): 92%
- serum triglyceride level, percent of control (Rattus norvegicus [5]): <59%
- serum sterol level, % of control (Rattus norvegicus [7]): 88%

- inhibition [6]: 14%
SMILES: CCCCCCCCCCCCCCCCNc1ccc(C(=O)NS(=O)(=O)c2ccc(N)cc2)cc1
- serum triglyceride level, percent of control (Rattus norvegicus [1]): 87%
- serum sterol level, percent of control (Rattus norvegicus [2]): 89%
- serum triglyceride, percent of control (Rattus norvegicus [3]): 111%
- serum sterol level, percent of control (Rattus norvegicus [4]): 105%
- serum triglyceride level, percent of control (Rattus norvegicus [5]): 78%
- serum sterol level, % of control (Rattus norvegicus [7]): 93%

- inhibition [6]: 9%
SMILES: CCCCCCCCCCCCCCCCNc1ccc(C(=O)NO)cc1
- serum triglyceride level, percent of control (Rattus norvegicus [1]): 76%
- serum sterol level, percent of control (Rattus norvegicus [2]): 106%
- serum triglyceride, percent of control (Rattus norvegicus [3]): 82%
- serum sterol level, percent of control (Rattus norvegicus [4]): 104%
- serum triglyceride level, percent of control (Rattus norvegicus [5]): 70%
- serum sterol level, % of control (Rattus norvegicus [7]): 106%

- inhibition [6]: < 19%
SMILES: CCCCCCCCCCCCCCCCNc1ccc(C(=O)OCC(C)O)cc1 (centres undefined)
- serum triglyceride level, percent of control (Rattus norvegicus [1]): <61%
- serum sterol level, percent of control (Rattus norvegicus [2]): <82%
- serum triglyceride, percent of control (Rattus norvegicus [3]): <59%
- serum sterol level, percent of control (Rattus norvegicus [4]): <89%
- serum triglyceride level, percent of control (Rattus norvegicus [5]): <67%
- serum sterol level, % of control (Rattus norvegicus [7]): 96%

- inhibition [6]: 0%
SMILES: CCCCCCCCCCCCCCCCNc1ccc(C(=O)CS(C)(=O)=O)cc1
- serum triglyceride level, percent of control (Rattus norvegicus [1]): 112%
- serum sterol level, percent of control (Rattus norvegicus [2]): 97%
- serum triglyceride, percent of control (Rattus norvegicus [3]): 110%
- serum sterol level, percent of control (Rattus norvegicus [4]): 100%
- serum triglyceride level, percent of control (Rattus norvegicus [5]): 88%
- serum sterol level, % of control (Rattus norvegicus [7]): 98%

- inhibition [6]: 16%
SMILES: CCCCCCCCCCCCCCCCNc1ccc(C(=O)NCC(=O)OCC)cc1
- serum triglyceride level, percent of control (Rattus norvegicus [1]): 74%
- serum sterol level, percent of control (Rattus norvegicus [2]): 96%
- serum triglyceride, percent of control (Rattus norvegicus [3]): <69%
- serum sterol level, percent of control (Rattus norvegicus [4]): 92%
- serum triglyceride level, percent of control (Rattus norvegicus [5]): 78%
- serum sterol level, % of control (Rattus norvegicus [7]): 92%

- inhibition [6]: < 22%
SMILES: CCCCCCCCCCCCCCCCNc1ccc(C(=O)CC#N)cc1
- serum triglyceride level, percent of control (Rattus norvegicus [1]): 140%
- serum sterol level, percent of control (Rattus norvegicus [2]): 104%
- serum triglyceride, percent of control (Rattus norvegicus [3]): 130%
- serum sterol level, percent of control (Rattus norvegicus [4]): 115%
- serum triglyceride level, percent of control (Rattus norvegicus [5]): 132%
- serum sterol level, % of control (Rattus norvegicus [7]): 107%

Reference: ChEMBL document CHEMBL1122366, “Potential antiatherosclerotic agents. 3. Substituted benzoic and non benzoic acid analogues of cetaben” (1983)
